Rows were chosen to be rich in hits. Some 3% of all compounds tested hit in one or more screens of this group.
Kir21 inh: inhibitors of mouse Kir2.1 inward-rectifier potassium channel; P35561; B-score at 10 µM; AID 1672; HEK293-Kir2.1, FluxOR thallium flux fluorescence; stronger effect = lower value; hit rate 0.85% among 310,000;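 active means fluorescence ratio B-score at or below minus 3 SD of library scores, with starting-brightness B-score within 2 SD, cut at about -4.2 in these data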;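 further: channel flux triggered by added potassium and thallium sulfate stimulus; B-score of peak minus minimum fluorescence over baseline after thallium stimulus; more negative B-score means stronger Kir2.1 block with less thallium influx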
SR-BI DiI inh: inhibitors of mouse SR-BI mediated HDL lipid uptake; ldlA[mSR-BI] CHO cells, DiI-HDL uptake fluorescence, 3 h; inhibition, % at 12.5 µM; hit rate 0.96% among 320,000;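 active means mean replicate inhibition of at least 70% and a set share of replicates each scoring 70 or more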;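 further: 0% = median of neutral control wells and 100% = median of positive control wells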
SR-BI uptake up: SR-BI HDL lipid transfer activation. hit rate 0.096% among 320,000. activation, % at 12.5 µM. AID 504775. CHO ldlA[mSR-BI] cells, DiI-HDL uptake fluorescence, 3 h; 100 = double the neutral-control signal;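 active means mean replicate activation of at least 60% and every replicate at or above 60%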;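 further: 0% = median plate neutral-control signal and 100% = twice that signal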
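Material: SR-BI-overexpressing, LDLR-lacking CHO cells | Dosing: Single compound concentration, delivered by pin transfer | Probe or stimulus: Labelled HDL, 10 µg/mL | Signal: Bottom-read cell fluorescence after medium removal, ex 550/em 595 nm | Schedule: 3 h, 37 °C | Evaluation: HDL uptake via cellular fluorescence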
TMEM16A inh: mouse TMEM16A channel inhibition, primary screen | normalized B-score (activity score, 25-100; higher = stronger inhibition) at 10 µM | Q8BHY3 | HEK293 TMEM16A/YFP iodide influx fluorescence, ionomycin | hit rate 1.2% among 310,000;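 active means ratio plate-corrected score three or more library SD toward inhibition, starting fluorescence score within five deviations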;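 further: score derived from kinetic fluorescence span divided by baseline fluorescence per well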
DNA FID counter: displaces DNA intercalator in HCV helicase counter-screen; DNA fluorescent intercalator displacement, fluorescence; inhibition, % at 7.9 µM; hit rate 0.17% among 290,000; AID 1845; in the data active means inhibition above about 37%;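 further: 0% = vehicle and 100% = reference compound; higher means more ethidium bromide displaced from hairpin DNA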
ANO1 activ: activators or potentiators of mouse TMEM16A chloride channel; Q8BHY3; hit rate 0.3% among 340,000; AID 623877; HEK293 TMEM16A/YFP-H148Q/I152L, iodide quench fluorescence; stronger effect = lower value; B-score at 10 µM;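 active means fluorescence-ratio B-score plate-corrected deviation score at least 3 library SD below zero, with starting fluorescence score within 5 deviations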;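 further: channel opened by trigger with iodide after compound preincubation; score built on the fluorescence ratio of max minus min over baseline; more negative score means more quench and so TMEM16A activation or potentiation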
Numbers without * were called inactive; i = inactive; . = no result shown.

SMILES | Kir21 inh | SR-BI DiI inh | SR-BI uptake up | TMEM16A inh | DNA FID counter | ANO1 activ
S=C(NCCN(C1CCCCC1)C1CCCC1)Nc1cccc(Cl)c1 | -4.5* | 17 | -17 | i | 15 | i
CCOC(=O)C1CCN(S(=O)(=O)c2ccc3c4c2CC(=O)N4CC(C)S3)CC1 (configuration not stated) | -0.75 | -11 | 11 | i | -50 | i
COCCCNC(=S)N1CCN(c2nc(C)nc3sc4c(c23)CCCC4)CC1 | -1 | 44 | -44 | i | -44 | i
O=[N+]([O-])c1cccc(S(=O)(=O)N2CCCCC2)c1 | -0.02 | -22 | 22 | i | -1 | i
O=C1/C(=N\S(=O)(=O)c2cccs2)C([n+]2ccccc2)=C([O-])c2ccccc21 | 0.57 | . | . | i | 0 | -11*
Cc1ccc(C)c(OCC(=O)NNC(=O)c2ccc(NC(=O)C3CC3)cc2)c1 | -2.6 | 74* | -74 | i | -28 | i
O=C(Nc1nc(=S)ss1)c1ccc(Cl)cc1Cl | -2.7 | -46 | 46 | 100* | 7 | i
COc1cc2c(cc1OC)CN(C(=O)COc1ccccc1[N+](=O)[O-])CC2 | -0.92 | . | . | 100* | -21 | i
Cc1ccc(S(=O)(=O)NN)c(C)c1N1CCCC1=O | -1.4 | -25 | 25 | i | -4 | i
Cc1sc2ncnc(N/N=C/c3ccc(O)cc3)c2c1C | -0.15 | 19 | -19 | i | 4 | i
COc1ccc(OC)c(Nc2cc(C(=O)NCCCN3CCOCC3)c3ccccc3n2)c1 | -0.01 | 64 | -64 | i | 41* | i
CC(=O)NS(=O)(=O)c1ccc(NC(=O)CCC(=O)Oc2ccc(C)cc2)cc1 | 0.64 | 3 | -3 | i | -4 | i
CC(=O)O[C@H]1[C@@H](O)[C@H](O)[C@H](Oc2c(O)c(C)c3c4c2[C@@H](C)CC[C@@H]4[C@@H](C)C[C@H]3C=C(C)C)O[C@H]1C | . | 22 | -22 | . | . | i
C#CCOc1ccc2ccccc2c1/C=C(/C#N)c1ccc(C(=O)O)cc1 | 0.79 | -2 | 2 | i | -20 | i
CCOC(=O)/C(=C\c1cccnc1)C(=O)c1cc(C(C)=O)c(Nc2ccccc2)s1 | -3.7 | 12 | -12 | 25* | -21 | -11*
COc1ccc(NC(=S)NCc2ccccc2)c(OC)c1 | 0.48 | 2 | -2 | i | -7 | i
CCN(c1ccccc1)S(=O)(=O)c1ccc(Cl)c(NC(=O)CN(C)Cc2cccc(F)c2)c1 | . | 29 | -29 | . | . | i
O=C(Cn1cnc2c(OCc3ccccc3)ncnc21)NCCCc1ccccc1 | . | 11 | -11 | . | . | i
CCc1nc(SCC(=O)Nc2ccc(Br)cn2)n[nH]1 | 0.96 | -4 | 4 | i | -3 | i
CC1=NN(c2nc(-c3ccc(C)cc3)cs2)C(=O)C1N=Nc1ccc2ccccc2c1 (configuration not stated) | 2.2 | 8 | -8 | i | -2 | i
Cc1ccc(OCC(=O)OCC(=O)NC2CC2)cc1C | . | -27 | 27 | . | . | i
CCOC(=O)c1sc(NC(=O)CSc2nc(C)cc(-c3ccccc3)n2)c(C#N)c1C | -0.88 | 1 | -1 | i | 3 | i
Cc1ccnc(NC(=O)c2ccc(NC(=O)CC3SC(N4CCCC4)=NC3=O)cc2)c1 (configuration not stated) | -0.98 | 18 | -18 | i | . | i
CC(Oc1ccccc1)C(=O)Nc1ccc(C(N)=O)cc1 (configuration not stated) | 0.57 | -20 | 20 | i | -4 | i
CSc1ccccc1NC(=O)C1CC(c2c(F)cccc2Cl)=NO1 (configuration not stated) | 2.1 | 7 | -7 | i | -16 | i
SMILES | Kir21 inh | SR-BI DiI inh | SR-BI uptake up | TMEM16A inh | DNA FID counter | ANO1 activ
Cc1cc(=O)oc2c3c(cc(OCC(=O)NCc4ccccc4)c12)OC(C)(C)CC3 | -0.44 | 80* | -80 | i | -35 | i
COc1cccc(-n2ccnc2SCC(=O)Nc2ccccc2)c1 | -4.9* | -10 | 10 | i | -12 | i
O=C(N/N=C/c1ccccc1O)C(=O)Nc1ccccn1 | -1.6 | 88* | -88 | i | -6 | i
Cc1cnc(C(=O)Nc2ccc(OC(F)(F)F)cc2)cn1 | 1.2 | -17 | 17 | i | -13 | i
Cn1c(/C=C(\C#N)C(N)=S)ccc1-c1ccc(Br)cc1 | . | 74* | -74 | . | 0 | i
CC1=Nc2ccccc2/C1=C\c1sc(Nc2ccc(C)cc2)nc1O | -0.02 | 75* | -75 | i | 1 | i
CCOC(=O)C(Cc1ccccc1)C(=O)Nc1cccc2ccccc12 (configuration not stated) | -2.4 | -5 | 5 | i | -14 | i
Cc1ccc(C(OCC(O)CNCc2ccc(F)cc2)c2ccccc2)cc1 (configuration not stated) | -12* | -5 | 5 | i | 27 | i
CSc1ccccc1C(=O)N1CCCC(CCC(=O)NCc2ccc(F)c(F)c2)C1 (configuration not stated) | -0.42 | 40 | -40 | i | -51 | i
CC(=O)c1cc2c(cc1NC(=O)CCc1c(C)nc3ncnn3c1C)OCO2 | . | -12 | 12 | . | . | i
Cc1ccc(S(=O)(=O)NCc2ccccc2)cc1C(=O)NCC1CCCO1 (configuration not stated) | -0.17 | -12 | 12 | i | . | i
CC(=O)NCCNC(=O)c1ccc(NC2=NC3CS(=O)(=O)CC3S2)cc1 (configuration not stated) | -0.05 | . | . | i | -1 | -12*
Cc1ccc(C(CNS(=O)(=O)c2ccc(F)cc2C)N2CCN(C)CC2)cc1 (configuration not stated) | -1.1 | 6 | -6 | i | . | i
CCN(CC)S(=O)(=O)c1cccc(NC(=O)Nc2cccc(C(F)(F)F)c2)c1 | 0.24 | 20 | -20 | 100* | -5 | i
C#CCNC(=O)C1=C[C@@H](c2ccccc2)C[C@@H](OCc2ccc(CO)cc2)O1 | -5.6* | -2 | 2 | i | -19 | i
CC(=O)Nc1sc(/C(C#N)=C\c2cccc(Cl)c2)nc1-c1ccc(C)cc1 | -11 | 82* | -82 | i | -2 | i
CCOC(=O)/C(=C/C=C1\Sc2cc(OCC)c(OCC)cc2N1CC)C(C)=O | -19 | 78* | -78 | i | -29 | i
COc1ccc(NC(=O)c2cc(-c3ccco3)nc3ccccc23)cc1S(=O)(=O)N1CCOCC1 | -0.58 | 89* | -89 | i | -23 | i
O=C(Nc1cccc(/C=C/c2ccccn2)c1)c1ccc(-n2cncn2)c([N+](=O)[O-])c1 | 1.4 | 53 | -53 | 25* | . | i
Cc1ccsc1C1Nc2ccccc2-c2nc3ccccc3n21 (configuration not stated) | -0.26 | 15 | -15 | i | -1 | i
O=C1ON=C(c2ccccc2)/C1=C/c1ccc(-c2ccccc2[N+](=O)[O-])o1 | . | -10 | 10 | 25* | -5 | -6.2*

Bioassay records: PubChem BioAssay, several laboratories
